From ChEMBL document CHEMBL3804753, “Substituted quinolines as noncovalent proteasome inhibitors” (Bioorg Med Chem, 2016)

Tests used:
[1] = compound: Cc1cc(C)c2cc(C3=CCCCC3)c(C)nc2c1; test: Mixed type inhibition of human 20S proteasome chymotryptic-like activity using Suc-LLVY-AMC as substrate assessed as Vmax for substrate at 6 uM by Lineweaver-Burk plot analysis (reference value: 0.1959 to 0.2691 umol/min)
Outline: (§1)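 Kinetics of CT-L activity of purified human 20S proteasome with Suc-LLVY-AMC substrate increased stepwise. Measured at five compound concentrations or vehicle, 37 °C. Fluorescence of released AMC gave rates.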

[2] = compound: Cc1cc(C)c2cc(C3=CCCCC3)c(C)nc2c1; test: Mixed type inhibition of human 20S proteasome chymotryptic-like activity using Suc-LLVY-AMC as substrate assessed as Vmax for substrate at 8 uM by Lineweaver-Burk plot analysis (reference value: 0.1959 to 0.2691 umol/min); outline: as §1
[3] = compound: Cc1cc(C)c2cc(C3=CCCCC3)c(C)nc2c1; test: Mixed type inhibition of human 20S proteasome chymotryptic-like activity using Suc-LLVY-AMC as substrate assessed as Vmax for substrate at 5 uM by Lineweaver-Burk plot analysis (reference value: 0.1959 to 0.2691 umol/min); outline: as §1
[4] = compound: Cc1cc(C)c2cc(C3=CCCCC3)c(C)nc2c1; test: Mixed type inhibition of human 20S proteasome chymotryptic-like activity using Suc-LLVY-AMC as substrate assessed as Vmax for substrate at 7 uM by Lineweaver-Burk plot analysis (reference value: 0.1959 to 0.2691 umol/min); outline: as §1
[5] = compound: Cc1cc(C)c2cc(C3=CCCCC3)c(C)nc2c1; test: Mixed type inhibition of human 20S proteasome chymotryptic-like activity using Suc-LLVY-AMC as substrate assessed as Vmax for substrate at 4 uM by Lineweaver-Burk plot analysis (reference value: 0.1959 to 0.2691 umol/min); outline: as §1
[6] = compound: Cc1cc(C)c2cc(C3=CCCCC3)c(C)nc2c1; test: Mixed type inhibition of human 20S proteasome chymotryptic-like activity using Suc-LLVY-AMC as substrate assessed as Vmax for substrate at 9 uM by Lineweaver-Burk plot analysis (reference value: 0.1959 to 0.2691 umol/min); outline: as §1
[7] = compound: Cc1cc(C)c2cc(C3=CCCCC3)c(C)nc2c1; test: Mixed type inhibition of human 20S proteasome chymotryptic-like activity using Suc-LLVY-AMC as substrate assessed as Vmax for substrate at 10 uM by Lineweaver-Burk plot analysis (reference value: 0.1959 to 0.2691 umol/min ); outline: as §1

B1: Proteasome Macropain subunit MB1 (Homo sapiens), P28074 (protein)
chain: MALASVLERPLPVNQRGFFGLGGRADLLDLGPGSLSDGLSLAAPGWGVPEEPGIEMLHGTTTLAFKFRHGVIVAADSRATAGAYIASQTVKKVIEINPYLLGTMAGGAADCSFWERLLARQCRIYELRNKERISVAAASKLLANMVYQYKGMGLSMGTMICGWDKRGPGLYYVDSEGNRISGATFSVGSGSVYAYGVMDRGYSYDLEVEQAYDLARRAIYQATYRDAYSGGAVNLYHVREDGWIRVSSDNVADLHEKYSGSTP
- Vmax [1]: 0.0703 µmol/min
- Vmax [2]: 0.0587 µmol/min
- Vmax [3]: 0.0924 µmol/min
- Vmax [4]: 0.0674 µmol/min
- Vmax [5]: 0.0959 µmol/min
- Vmax [6]: 0.0466 µmol/min
- Vmax [7]: 0.0329 µmol/min
